Tests used:
[1] = molecular target: T1, rat IDE (Rattus norvegicus, UniProt P35559); assay: Native PAGE mobility shift of rat IDE; format: binding; conditions: ATP 3 mM
T1 sequence (P35559 1-1019): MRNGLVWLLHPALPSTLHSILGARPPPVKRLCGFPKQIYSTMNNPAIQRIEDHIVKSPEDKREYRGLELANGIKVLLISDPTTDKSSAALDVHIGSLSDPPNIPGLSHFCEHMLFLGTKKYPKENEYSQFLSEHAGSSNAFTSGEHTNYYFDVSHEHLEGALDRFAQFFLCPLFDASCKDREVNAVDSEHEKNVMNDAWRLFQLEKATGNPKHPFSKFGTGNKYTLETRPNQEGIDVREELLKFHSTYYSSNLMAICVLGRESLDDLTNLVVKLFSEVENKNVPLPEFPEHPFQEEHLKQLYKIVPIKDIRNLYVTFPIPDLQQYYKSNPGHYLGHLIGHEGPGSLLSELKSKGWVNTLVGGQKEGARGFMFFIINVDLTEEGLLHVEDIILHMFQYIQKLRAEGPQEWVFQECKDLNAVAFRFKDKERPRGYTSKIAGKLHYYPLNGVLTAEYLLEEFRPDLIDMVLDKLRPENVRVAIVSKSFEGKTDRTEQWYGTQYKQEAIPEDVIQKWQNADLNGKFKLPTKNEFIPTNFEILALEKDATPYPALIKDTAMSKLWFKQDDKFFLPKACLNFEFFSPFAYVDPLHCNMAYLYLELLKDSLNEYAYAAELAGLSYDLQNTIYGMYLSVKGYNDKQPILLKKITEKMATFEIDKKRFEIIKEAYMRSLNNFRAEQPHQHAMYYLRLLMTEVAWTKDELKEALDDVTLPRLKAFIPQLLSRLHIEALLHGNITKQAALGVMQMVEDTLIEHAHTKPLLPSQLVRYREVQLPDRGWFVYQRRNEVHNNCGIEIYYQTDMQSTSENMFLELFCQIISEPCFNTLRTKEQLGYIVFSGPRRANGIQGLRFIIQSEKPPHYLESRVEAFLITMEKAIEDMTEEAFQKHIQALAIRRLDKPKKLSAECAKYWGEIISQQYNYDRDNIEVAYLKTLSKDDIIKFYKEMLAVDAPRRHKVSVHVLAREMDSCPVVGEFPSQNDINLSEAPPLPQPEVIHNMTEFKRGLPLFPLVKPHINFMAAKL
In short: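 Rat IDE was preincubated 60 min at 37 °C with compound (100 µM) or ATP (3 mM). It was mixed 1:1 with 2× native sample buffer (0.6 M Tris-HCl pH 6.8, 20% glycerol, bromophenol blue), run on 10% native PAGE at 4 °C and silver-stained.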

[2] = molecular target: T1, rat IDE; assay: ATP effect on rat IDE activity and activators; format: biochemical
In short: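 Rat IDE (87.7 nM) with 50 µM a-factor–based internally quenched fluorogenic substrate in 50 mM Tris pH 7.5 containing BSA and 1 mM ATP. Compounds were used at optimal levels taken from Tris/BSA dose-response curves. ATP titration (0–10 mM) was also run in 0.1 M KPi pH 7.6 or Tris/BSA. Activity is % of water- or DMSO-treated control, n = 4.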

[3] = molecular target: T1, rat IDE; assay: Dose-response of rat IDE activation; format: biochemical; conditions: rat IDE activation, a-factor–based substrate
In short: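 Rat IDE (10 µg/mL) in 0.1 M KPi pH 7.6 was preincubated 10 min at 37 °C with activator (up to 1 mM), then mixed 1:1 with a-factor–based fluorogenic substrate (50 µM final). Fluorescence (320 ex) was read over 60 min and rate taken from the 15–30 min window. Baseline was subtracted and rates normalized to trypsin/pronase E full digestion. AC50 came from best-fit curves, or [Max]50 where the curve was not sigmoidal.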

In the case of `Nc1ncnc2c1ncn2[C@@H]1O[C@H](COP(=O)(O)OP(=O)(O)OP(=O)(O)O)[C@@H](O)[C@H]1O` [ATP, adenosine triphosphate, reference compound], the “native PAGE mobility shift of IDE” value [1] is reported as “did not observe a mobility shift”, the “ATP-dependent activation of IDE” value ([2]; KPi buffer, assay conditions used for HTS) is reported as “not observed” and the maximum activating concentration ([2]; Tris/BSA buffering system) is reported as “approximately 1 mM”.

`Cc1ccc(C(=O)Nc2ccc(S(=O)(=O)O)c3cc(S(=O)(=O)O)cc(S(=O)(=O)O)c23)cc1NC(=O)c1cccc(NC(=O)Nc2cccc(C(=O)Nc3cc(C(=O)Nc4ccc(S(=O)(=O)O)c5cc(S(=O)(=O)O)cc(S(=O)(=O)O)c45)ccc3C)c2)c1` [suramin, reference compound] was tested, and the dose-response profile [3] was “hormetic response”.

Reference: PMC5901702 (Journal of biomolecular screening, 2012)
